Measurements from ChEMBL document CHEMBL5331111, “Synthetic Biology Facilitates Semisynthetic Development of Type V Glycopeptide Antibiotics Targeting Vancomycin-Resistant Enterococcus” (J Med Chem, 2023).
≈ marks a conversion by molar mass, not a printed value. Calls of active or inactive are those of the source. No cut-off for these calls is given here.

Assays:
Enterococcus faecium [1] = assay: Antibacterial activity against Enterococcus faecium WCC 0496 assessed as inhibition of bacterial growth by Mueller-Hinton broth based assay; assay type: functional
Enterococcus faecium [2] = assay: Antibacterial activity against vancomycin-resistant Enterococcus faecium WCC 0541 assessed as inhibition of bacterial growth by Mueller-Hinton broth based assay; assay type: functional
Enterococcus faecalis = assay: Antibacterial activity against vancomycin-resistant Enterococcus faecalis ATCC 51299 assessed as inhibition of bacterial growth by Mueller-Hinton broth based assay; assay type: functional
Enterococcus faecium [3] = assay: Antibacterial activity against Enterococcus faecium WCC 0533 assessed as inhibition of bacterial growth by Mueller-Hinton broth based assay; assay type: functional
Enterococcus faecium [4] = assay: Antibacterial activity against vancomycin-resistant Enterococcus faecium ATCC 700221 assessed as inhibition of bacterial growth by Mueller-Hinton broth based assay; assay type: functional
[5] = tested on: Mycolicibacterium smegmatis; assay: Antimycobacterial activity against Mycobacterium smegmatis MC2 155 assessed as inhibition of bacterial growth measured after 2 days by resazurin dye based analysis; assay type: functional; conditions: MC2 155, 48 h, time 2 day
Outline: (§1)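 Strains grown in 7H9 broth with 0.2% glycerol, 10% OADC and 0.05% Tween-80. Inoculum was about 5 × 10^5 CFU/mL, checked by plating on 7H10/OADC agar to be 3–8 × 10^5. Read at 2 days for M. smegmatis and 7 days for M. tuberculosis H37Ra, M. bovis and M. avium. Resazurin 30 μg/mL was then added for one further day. Values are averages of at least two experiments.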

Bacillus subtilis = assay: Antibacterial activity against Bacillus subtilis 168 assessed as reduction in bacterial growth by Mueller-Hinton broth based assay; assay type: functional
Outline: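 Broth MIC by standard procedure in Mueller-Hinton broth, for both B. subtilis 168 and S. aureus ATCC 33591.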

[6] = Toxicity in cyclophosphamide induced neutropenic thigh infection CD-1 mouse model infected with Vancomycin-resistant Enterococcus faecium ATCC 700221 assessed as change in spleen weight at 100 mg/kg, ip qid measured after 24 hrs post-infection; assay type: organism-based; conditions: in vivo
Outline: (§2)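 Female CD-1 mice, 6–10 weeks old, made neutropenic with i.p. cyclophosphamide (150 mg/kg day 4, 100 mg/kg day 1). About 1 × 10^6 CFU of E. faecium ATCC 700221, grown in BHI with vancomycin, were injected into each thigh. Dosing was i.p. at 1, 3, 5 and 20 h post-infection, in PEG400/DMSO/H₂O (45/5/50) vehicle, with vehicle controls. Mice were euthanized at 24 h.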

[7] = tested on: Mycolicibacterium fortuitum; assay: Antimycobacterial activity against Mycobacterium fortuitum ATCC 6891 assessed as inhibition of bacterial growth measured after 2 days by resazurin dye based analysis; assay type: functional; conditions: ATCC 6891, 48 h, time 2 day
Outline: (§3)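 Cultured in 7H9 with 0.2% glycerol, 10% OADC and 0.05% Tween-80. Inoculum diluted to ~5 × 10^5 CFU/mL and confirmed at 3–8 × 10^5 by plating on 7H10 agar. Growth read at 2 days, then 30 μg/mL resazurin added for one more day. Values averaged from at least two experiments.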

Enterococcus faecium [8] = assay: Antibacterial activity against Enterococcus faecium WCC 0545 assessed as inhibition of bacterial growth by Mueller-Hinton broth based assay; assay type: functional
Enterococcus faecium [9] = assay: Antibacterial activity against Vancomycin-resistant Enterococcus faecium ATCC 700221 infected in cyclophosphamide induced neutropenic thigh infection CD-1 mouse model assessed as reduction in blood bacterial load at 100 mg/kg, ip qid measured after 24 hrs post-infection; assay type: functional; outline: as §2
Enterococcus faecium [10] = assay: Antibacterial activity against Enterococcus faecium WCC 0537 assessed as inhibition of bacterial growth by Mueller-Hinton broth based assay; assay type: functional
Enterococcus faecium [11] = assay: Antibacterial activity against Enterococcus faecium WCC 0491 assessed as inhibition of bacterial growth by Mueller-Hinton broth based assay; assay type: functional
Enterococcus faecium [12] = assay: Antibacterial activity against Enterococcus faecium WCC 0587 assessed as inhibition of bacterial growth by Mueller-Hinton broth based assay; assay type: functional
[13] = Hemolytic activity in human RBC incubated for 1 hr by absorbance based analysis; assay type: toxicity, cell-based, Erythrocyte; conditions: red blood cells (erythrocytes)
Outline: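 Human K2-EDTA blood RBCs washed twice in 150 mM NaCl, resuspended in PBS pH 7.4, then diluted 1:50. Incubated with compound at 1% final DMSO for 1 h at 37 °C and pelleted at 500g for 5 min. Supernatant absorbance read at 540 nm. Controls were DMSO-only and a Triton X-100 dilution series (20% to 0.02%).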

Enterococcus gallinarum = assay: Antibacterial activity against vancomycin-resistant Enterococcus gallinarum ATCC 49573 assessed as inhibition of bacterial growth by Mueller-Hinton broth based assay; assay type: functional
Enterococcus faecium [14] = assay: Antibacterial activity against Enterococcus faecium WCC 0528 assessed as inhibition of bacterial growth by Mueller-Hinton broth based assay; assay type: functional
Enterococcus faecium [15] = assay: Antibacterial activity against Enterococcus faecium WCC 0499 assessed as inhibition of bacterial growth by Mueller-Hinton broth based assay; assay type: functional
[16] = Toxicity in cyclophosphamide induced neutropenic thigh infection CD-1 mouse model infected with Vancomycin-resistant Enterococcus faecium ATCC 700221 assessed as change in thigh weight at 100 mg/kg, ip qid measured after 24 hrs post-infection; assay type: organism-based; conditions: in vivo; outline: as §2
Enterococcus faecium [17] = assay: Antibacterial activity against Enterococcus faecium WCC 0495 assessed as inhibition of bacterial growth by Mueller-Hinton broth based assay; assay type: functional
Enterococcus faecium [18] = assay: Antibacterial activity against Enterococcus faecium WCC 0516 assessed as inhibition of bacterial growth by Mueller-Hinton broth based assay; assay type: functional
Enterococcus faecium [19] = assay: Antibacterial activity against Enterococcus faecium WCC 0506 assessed as inhibition of bacterial growth by Mueller-Hinton broth based assay; assay type: functional
Enterococcus faecium [20] = assay: Antibacterial activity against Enterococcus faecium WCC 0586 assessed as inhibition of bacterial growth by Mueller-Hinton broth based assay; assay type: functional
[21] = Antimycobacterial activity against Mycobacterium avium subsp. avium ATCC 25291 assessed as inhibition of bacterial growth measured after 7 days by resazurin dye based analysis; assay type: functional; conditions: ATCC 25291, 168 h, time 7 day; outline: as §1
Enterococcus faecium [22] = assay: Antibacterial activity against Enterococcus faecium WCC 0502 assessed as inhibition of bacterial growth by Mueller-Hinton broth based assay; assay type: functional
[23] = Cytotoxicity against HEK293 cells assessed as inhibition of cell growth incubated for 48 hrs by Cell-Titer Glo reagent based analysis; assay type: toxicity; conditions: human
Outline: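 HEK293 cells seeded at 7500 cells/well in DMEM with 10% FBS, 2 mM glutamine and pen/strep, and left 18 h at 37 °C under 5% CO2. Compound then added at 1% final DMSO and incubated 48 h. Viability read by CellTiter-Glo luminescence and normalized to DMSO-only wells. Curves fitted by 4PL constrained to 0–1.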

Enterococcus faecium [24] = assay: Antibacterial activity against Enterococcus faecium WCC 0558 assessed as inhibition of bacterial growth by Mueller-Hinton broth based assay; assay type: functional
Enterococcus faecium [25] = assay: Antibacterial activity against Enterococcus faecium WCC 0553 assessed as inhibition of bacterial growth by Mueller-Hinton broth based assay; assay type: functional
Enterococcus faecium [26] = assay: Antibacterial activity against Vancomycin-resistant Enterococcus faecium ATCC 700221 infected in cyclophosphamide induced neutropenic thigh infection CD-1 mouse model assessed as reduction in weight loss at 100 mg/kg, ip qid measured after 24 hrs post-infection; assay type: functional, organism-based; outline: as §2
Enterococcus faecium [27] = assay: Antibacterial activity against Vancomycin-resistant Enterococcus faecium ATCC 700221 infected in cyclophosphamide induced neutropenic thigh infection CD-1 mouse model assessed as increase in survival rate at 100 mg/kg, ip qid measured after 24 hrs post-infection; assay type: functional, organism-based; outline: as §2
[28] = tested on: Mycobacterium tuberculosis; assay: Antimycobacterial activity against Mycobacterium tuberculosis H37Ra assessed as inhibition of bacterial growth measured after 7 days by resazurin dye based analysis; assay type: functional; conditions: 168 h, time 7 day; outline: as §1
Enterococcus faecium [29] = assay: Antibacterial activity against Enterococcus faecium WCC 0498 assessed as inhibition of bacterial growth by Mueller-Hinton broth based assay; assay type: functional
[30] = tested on: Mycobacteroides abscessus; assay: Antimycobacterial activity against Mycobacterium abscessus ATCC 19977 assessed as inhibition of bacterial growth measured after 2 days by resazurin dye based analysis; assay type: functional; conditions: ATCC 19977, 48 h, time 2 day; outline: as §3
Enterococcus faecium [31] = assay: Antibacterial activity against Enterococcus faecium WCC 0534 assessed as inhibition of bacterial growth by Mueller-Hinton broth based assay; assay type: functional
Enterococcus faecium [32] = assay: Antibacterial activity against Enterococcus faecium WCC 0492 assessed as inhibition of bacterial growth by Mueller-Hinton broth based assay; assay type: functional

For `CN(C)CCCNC(=O)[C@@H]1NC(=O)[C@@H]2Cc3ccc(cc3)Oc3cc4cc(c3O)-c3ccc5c(c[nH]c5c3)C[C@@H](NC(=O)C(NC(=O)CCCCCN)c3ccc(O)cc3)C(=O)N[C@H](c3ccc(O)cc3)C(=O)N[C@H]4C(=O)N[C@@H](C(=O)N2C)c2ccc(cc2)Oc2cc1ccc2O` (stereo not given in full), the MIC (Enterococcus faecium [1]) was 1 µg/mL (≈ 0.758 µM), the MIC (Enterococcus faecium [2]) was 1 µg/mL (≈ 0.758 µM) and the MIC (Enterococcus faecalis) was 1 µg/mL (≈ 0.758 µM). The MIC (Enterococcus faecium [3]) was 0.5 µg/mL (≈ 0.379 µM), the MIC (Enterococcus faecium [4]) was 0.5 µg/mL (≈ 0.379 µM) and the MIC [5] was 0.5 µg/mL (≈ 0.379 µM). The MIC (Bacillus subtilis) was 1 µg/mL (≈ 0.758 µM), the Activity [6] was “Non-Toxic” and the MIC [7] was 2 µg/mL (≈ 1.52 µM). The MIC (Enterococcus faecium [8]) was 2 µg/mL (≈ 1.52 µM), the “log(activity)” value (Enterococcus faecium [9]) was 3 CFU/g and the MIC (Enterococcus faecium [10]) was 2 µg/mL (≈ 1.52 µM). The MIC (Enterococcus faecium [11]) was 1 µg/mL (≈ 0.758 µM), the MIC (Enterococcus faecium [12]) was 1 µg/mL (≈ 0.758 µM) and the IC50 at 1 h [13] was > 256 µg/mL. For the same compound, the MIC (Enterococcus gallinarum) was 2 µg/mL (≈ 1.52 µM), the MIC (Enterococcus faecium [14]) was 1 µg/mL (≈ 0.758 µM) and the MIC (Enterococcus faecium [15]) was 1 µg/mL (≈ 0.758 µM). The Activity [16] was “Non-Toxic”, the MIC (Enterococcus faecium [17]) was 1 µg/mL (≈ 0.758 µM) and the MIC (Enterococcus faecium [18]) was 0.5 µg/mL (≈ 0.379 µM). For the same compound, the MIC (Enterococcus faecium [19]) was 1 µg/mL (≈ 0.758 µM), the MIC (Enterococcus faecium [20]) was 1 µg/mL (≈ 0.758 µM) and the MIC [21] was > 128 µg/mL. For the same compound, the MIC (Enterococcus faecium [22]) was 1 µg/mL (≈ 0.758 µM), the IC50 at 48 h [23] was > 256 µg/mL and the MIC (Enterococcus faecium [24]) was 1 µg/mL (≈ 0.758 µM). The MIC (Enterococcus faecium [25]) was 1 µg/mL (≈ 0.758 µM), the Activity (Enterococcus faecium [26]) was “Active” and the Activity (Enterococcus faecium [27]) was “Active”. The MIC [28] was 32 µg/mL (≈ 24.3 µM), the MIC (Enterococcus faecium [29]) was 2 µg/mL (≈ 1.52 µM) and the MIC [30] was 2 µg/mL (≈ 1.52 µM). It also gave an MIC (Enterococcus faecium [31]) of 0.5 µg/mL (≈ 0.379 µM) and an MIC (Enterococcus faecium [32]) of 2 µg/mL (≈ 1.52 µM).
